One experiment deals with mAb against AZN (35D1D2). Description: indirect competitive ELISA. Format: binding, mouse. To be noted: ic-ELISA; for Cross-reactivity: CR = IC50 of AZN / IC50 of related analyte × 100; for IC50: coating antigen 0.23 and mAb 0.38 µg/mL. Background: An ELISA detects its analyte on a solid surface through an enzyme-linked reagent.
The test system of a further experiment is anti-AZN mAb. Description: indirect ICA. Type of experiment: binding, mouse. To be noted: pork extract; strip reader standard curve. Summed up: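 AZN standard spiked into treated pork samples at 8, 4, 2, 1, 0.5, 0.25 and 0 ng/g. A set amount of mAb is added to the sample well and held 5 min at room temperature before strip insertion. The T line is AZL-SA-OVA, the C line mouse IgG, and the conjugate pad AuNP-goat anti-mouse IgG.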

Converted amounts (≈) assume the structure as drawn. Some results are limits rather than exact numbers.

With `O=C(CCCN1CCC(O)(c2ccc(Cl)cc2)CC1)c1ccc(F)cc1` [HAL, haloperidol], in the experiment with mAb against AZN (35D1D2), the Cross-reactivity was less than 0.035%.

In the case of `CC(C)NCC(O)COc1cccc2[nH]c3ccccc3c12` (stereo not drawn) [CAR, carazolol], in the experiment on mAb against AZN (35D1D2), the Cross-reactivity was less than 0.035% and the IC50 (usually the midpoint of a concentration-inhibition curve) is “˃1000 ng/mL”.

On to `O=C(CCCN1CCN(c2ccccn2)CC1)c1ccc(F)cc1` [AZN, Azaperone], for which the “IC50, indirect ICA” value in the experiment with anti-AZN mAb was found to be 0.74 ng/g. Also, in the experiment with mAb against AZN (35D1D2), the Cross-reactivity is 100% and the IC50 is recorded as 0.35 ng/mL (≈ 1.07 nM).

Regarding `Cc1cccc(C)c1N=C1NCCCS1` [XYL, xylazine], in the experiment with mAb against AZN (35D1D2), the Cross-reactivity is given as less than 0.035% and the IC50 entry is “˃1000 ng/mL”.

As for `CN(C)CCCN1c2ccccc2Sc2ccc(Cl)cc21` [CHL, Chlorpromazine], in the experiment with mAb against AZN (35D1D2), the Cross-reactivity was less than 0.035% and the IC50 entry was “˃1000 ng/mL”.

As for `O=C(CCCN1CC=C(n2c(=O)[nH]c3ccccc32)CC1)c1ccc(F)cc1` [DRO, Droperidol], in the experiment with mAb against AZN (35D1D2), the Cross-reactivity is on record as less than 0.035% and the 50% inhibitory concentration (IC50) entry is recorded as “˃1000 ng/mL”.

The values above are taken from paper PMC9720522 (Food Chemistry: X, 2022).
